Results on 3 molecules are retold here after publication PMC3038628 (Journal of molecular biology, 2010).

Assay [1] deals with α-tocopherol transfer protein (α-TTP). Particulars: cited from earlier work.
Assay [2] in a line: FRET assay of NBD-Toc transfer from α-TTP variants to LUVs. It is filed as biochemical. Particulars: for Rate of NBD-Toc transfer to LUV, Rate^mut/Rate^wt: relative to wild type. In short, it runs like this:
(§1)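 Each protein (4 μM) was preloaded with 0.45 μM NBD-Toc for 15 min in SET buffer (pH 7.4). It was then stopped-flow mixed at room temperature with 200 μM acceptor vesicles of 97% liver PC and 3% TRITC-PE (finals 0.225 μM, 2 μM, 100 μM). Vesicles were sonicated SUVs (~60 nm) or extruded LUVs (150 nm). NBD quench was normalised to initial fluorescence and fitted single-exponentially.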

The nature of assay [3]: FRET assay of NBD-Toc transfer from α-TTP variants to SUVs. It is filed as biochemical. Particulars: for Rate of NBD-Toc transfer to SUV, Rate: PC vesicles, 0.225 μM NBD-Toc, 2 μM α-TTP, 100 μM vesicles, room temperature; for Reduction of rate of transfer to SUVs: reduction relative to wild type; for Rate of NBD-Toc transfer to SUV, Rate^mut/Rate^wt: relative to wild type. In short, it runs like this:
as §1

Assay [4] in a line: Dual polarization interferometry of protein adsorption to immobilized bilayer. The format is binding. Particulars: for Ads^mut/Ads^wt (0.50 μM injection): 0.50 μM protein injection; for Ads^mut/Ads^wt (1.0 μM injection): 1.0 μM protein injection. In short, it runs like this: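 Recombinant α-TTP (E. coli BL21(DE3), glutathione affinity, thrombin-cleaved) was dialysed 1 h at 4 °C into pH 7.4 phosphate/137 mM NaCl buffer. It was injected at 25 μl/min for 8 min over a 90:10 DOPC:DOPS bilayer on a silicon oxynitride chip at 20 °C. Adsorbed mass was measured at 0.5 and 1.0 μM in quadruplicate, two channels each. Kd came from fitting Bmax against concentration.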

Assay [5] concerns HepG2 cells. The assay is described as follows: α-TTP-induced secretion of NBD-tocopherol from cultured hepatocytes. It is filed as cell-based, Human. To be noted: transiently transfected HepG2; NBD-Toc fluorescence. In short, it runs like this:
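HepG2/C3A cells on collagen-coated coverslips (DMEM, 10% FBS) were transiently transfected with α-TTP variants in pcDNA3.1, with mock controls. At 30 h they received 5 μM lipoprotein-complexed NBD-tocopherol for 16–18 h at 37 °C, then 4 h in normal medium for secretion. Cells were fixed, permeabilised and DAPI-stained. NBD fluorescence was imaged at 40× over >14 fields per slide, normalised to cell number; expression was checked by Western blot.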

The nature of assay [6]: Filtration. It is filed as binding. To be noted: compared with wild type. In short, it runs like this: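 Recombinant α-TTP (31.5 μg) was incubated with increasing concentrations of sonicated SUVs or extruded 150 nm LUVs in SET buffer for 30 min at room temperature. Mixtures were spun through 100 kDa-cutoff filters at 10,000g for 20 min to separate vesicle-bound from free protein. Protein was resolved on gels, stained with colloidal Coomassie and quantified by band densitometry.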

Regarding `Cc1c(C)c2c(c(C)c1O)CC[C@@](C)(CCC[C@H](C)CCC[C@H](C)CCCC(C)C)O2` [α-tocopherol], in assay [1], the equilibrium dissociation constant (Kd) was about 25 nM.

B1: F169D: α-TTP mutant, Phe169 to Asp (helix A8) (protein, UniProt P49638 1-278, looked up, variant F169D)
Alpha-tocopherol transfer …: MAEARSQPSAGPQLNALPDHSPLLQPGLAALRRRAREAGVPLAPLPLTDSFLLRFLRARDFDLDLAWRLLKNYYKWRAECPEISADLHPRSIIGLLKAGYHGVLRSRDPTGSKVLIYRIAHWDPKVFTAYDVFRVSLITSELIVQEVETQRNGIKAIFDLEGWQFSHADQITPSVAKKIAAVLTDSFPLKVRGIHLINEPVIFHAVFSMIKPFLTEKIKERIHMHGNNYKQSLLQHFPDILPLEYGGEEFSMEDICQEWTNFIMKSEDYLSSISESIQ
For B1, the “Rate of NBD-Toc transfer to LUV, Rate^mut/Rate^wt” value in assay [2] came to 0%. For the same molecule, in assay [3], the “Rate of NBD-Toc transfer to SUV, Rate” value worked out at 0.015 ± 0.002 s⁻¹; the “Reduction of rate of transfer to SUVs” value is 88%; the “Rate of NBD-Toc transfer to SUV, Rate^mut/Rate^wt” value came to 12%. Besides, in assay [4], the “Ads^mut/Ads^wt (0.50 μM injection)” value was 0.18 and the “Ads^mut/Ads^wt (1.0 μM injection)” value amounted to 0.23. Besides, in assay [4] (relative to wild type), the “Fold change in affinity” value is 14.3. For the same molecule, the “Inhibition of tocopherol secretion as compared to the wild-type TTP” value in assay [5] is on record as 5 fold.

B2: F169A: α-TTP mutant, Phe169 to Ala (protein, UniProt P49638 1-278, looked up, variant F169A)
Alpha-tocopherol transfer …: MAEARSQPSAGPQLNALPDHSPLLQPGLAALRRRAREAGVPLAPLPLTDSFLLRFLRARDFDLDLAWRLLKNYYKWRAECPEISADLHPRSIIGLLKAGYHGVLRSRDPTGSKVLIYRIAHWDPKVFTAYDVFRVSLITSELIVQEVETQRNGIKAIFDLEGWQFSHAAQITPSVAKKIAAVLTDSFPLKVRGIHLINEPVIFHAVFSMIKPFLTEKIKERIHMHGNNYKQSLLQHFPDILPLEYGGEEFSMEDICQEWTNFIMKSEDYLSSISESIQ
Turning to B2, the “Rate of NBD-Toc transfer to LUV, Rate” value in assay [2] (PC vesicles, 0.225 μM NBD-Toc, 2 μM α-TTP, 100 μM vesicles, room temperature) was 0.008 ± 0.002 s⁻¹. Moreover, the “Rate of NBD-Toc transfer to LUV, Rate^mut/Rate^wt” value in assay [2] was determined as 48%. Also, in assay [3], the “Rate of NBD-Toc transfer to SUV, Rate” value is 0.067 ± 0.006 s⁻¹; the “Reduction of rate of transfer to SUVs” value was determined as 47%; the “Rate of NBD-Toc transfer to SUV, Rate^mut/Rate^wt” value is on record as 53%. In assay [4], the “Ads^mut/Ads^wt (0.50 μM injection)” value turned out to be 0.33 and the “Ads^mut/Ads^wt (1.0 μM injection)” value was found to be 0.51. Besides, the “Vesicle binding to SUVs (in words)” value in assay [6] is given as “diminished vesicle binding”. Also, the “Inhibition of tocopherol secretion as compared to the wild-type TTP” value in assay [5] turned out to be 2 fold.
